According to ChEMBL document CHEMBL1152300, “Ligand specificity of constitutive androstane receptor as probed by induced-fit docking and mutagenesis” (J Med Chem, 2008):

Legend:
Type in all cases: cell-based
[1] = biological target: T1, Nuclear receptor subfamily 1 group I member 3 (Mus musculus, UniProt O35627, F171A); experiment: Decrease in nuclear co-repressor receptor binding to mouse CAR F171A mutant […] at 10 uM by yeast two-hybrid assay; settings: read-out: Activity
In short: (§1)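 Yeast expressing wild-type or mutant mouse CAR LBD plus NCoR, selected on SD plates lacking leucine and tryptophan. Pooled colonies treated with DMSO or compound for 3.5 h. β-Galactosidase activity normalized to cell density. Reference is 10 µM androstenol (=100). Mean ± SD of two independent determinations, each in triplicate.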

[2] = biological target: T2, Nuclear receptor subfamily 1 group I member 3 (Mus musculus, UniProt O35627, T350A); experiment: Activation of mouse CAR T350A mutant expressed in HEK293 cells at 10 uM by mammalian one-hybrid assay; settings: hek293, 10 µM
In short: (§2)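 GAL4 DBD fused to mouse CAR LBD (residues 118-358), wild type or point mutant, cotransfected with UASx4-tk-luc reporter and pCMVβ into HEK293 cells. Cells cultured with DMSO (0.1% v/v) or compound (final 1, 2 or 10 µM). Lysed 24 h post-transfection. Luciferase normalized to β-galactosidase, expressed relative to empty GAL4 vector (=1.0). Mean ± SD, three independent experiments.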

[3] = biological target: T3, Nuclear receptor subfamily 1 group I member 3 (Mus musculus, UniProt O35627, S251L); experiment: Activation of mouse CAR S251L mutant expressed in HEK293 cells at 10 uM by mammalian one-hybrid assay; settings: hek293, 10 µM; in short: as §2
[4] = biological target: T4, Nuclear receptor subfamily 1 group I member 3 (Mus musculus, UniProt O35627, H213A); experiment: Effect on nuclear co-repressor receptor binding to mouse CAR H213A mutant […] at 10 uM by yeast two-hybrid assay; settings: read-out: Activity
In short: (§3)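 Yeast two-hybrid: yeast expressing wild-type or mutant mouse CAR LBD plus SRC-1 or NCoR, selected on SD medium lacking Leu and Trp. Pooled colonies treated with DMSO or test chemical for 3.5 h. β-Galactosidase normalized to cell density. SRC-1 reference: wild-type + DMSO = 100. NCoR reference: 10 µM androstenol = 100. Mean ± SD, two independent determinations, each in triplicate.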

[5] = biological target: T5, Nuclear receptor subfamily 1 group I member 3 (Mus musculus, UniProt O35627, N175A); experiment: Decrease in steroid receptor coactivator 1 binding to mouse CAR N175A mutant […] at 10 uM by yeast two-hybrid assay; settings: read-out: Activity
In short: as §1, with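 “SRC-1,” for “NCoR,”, “wild-type CAR + SRC-1 with DMSO” for “10 µM androstenol”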

[6] = biological target: T6, Nuclear receptor subfamily 1 group I member 3 (Mus musculus, UniProt O35627, L353A); experiment: Effect on steroid receptor coactivator 1 binding to mouse CAR L353A mutant […] at 2 uM by yeast two-hybrid assay; settings: read-out: Activity; in short: as §3
[7] = biological target: T7, Nuclear receptor subfamily 1 group I member 3 (Mus musculus, UniProt O35627, I252L); experiment: Effect on steroid receptor coactivator 1 binding to mouse CAR I252L mutant […] at 2 uM by yeast two-hybrid assay; settings: read-out: Activity; in short: as §3
[8] = biological target: T1, Nuclear receptor subfamily 1 group I member 3; experiment: Activation of mouse CAR F171A mutant expressed in HEK293 cells at 2 uM by mammalian one-hybrid assay; settings: hek293, 2 µM
In short: (§4)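 GAL4-DBD fused to mouse CAR LBD (residues 118-358), wild-type or point mutant, cotransfected with UASx4-tk-luc reporter and pCMVβ into HEK293 cells. Cells were exposed to final 1 µM, 2 µM or 10 µM test chemical, or 0.1% v/v DMSO, for 24 h after transfection. Luciferase was normalized to β-galactosidase and set against empty GAL4 vector (=1.0). Mean ± standard deviation, three independent experiments.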

[9] = biological target: T5, Nuclear receptor subfamily 1 group I member 3; experiment: Decrease in nuclear co-repressor receptor binding to mouse CAR N175A mutant […] at 2 uM by yeast two-hybrid assay; settings: read-out: Activity; in short: as §3
[10] = biological target: T8, Nuclear receptor subfamily 1 group I member 3 (Mus musculus, UniProt O35627, L253F); experiment: Decrease in mouse CAR L253F mutant activation expressed in HEK293 cells at 2 uM by mammalian one-hybrid assay; settings: read-out: Activity; in short: as §4
[11] = biological target: Nuclear receptor subfamily 1 group I member 3 (Mus musculus, UniProt O35627, T350M); experiment: Effect on steroid receptor coactivator 1 binding to mouse CAR T350M mutant […] at 2 uM by yeast two-hybrid assay; settings: read-out: Activity; in short: as §3
[12] = biological target: Nuclear receptor subfamily 1 group I member 3 (Mus musculus, UniProt O35627, Y336A); experiment: Decrease in steroid receptor coactivator 1 binding to mouse CAR Y336A mutant […] at 2 uM by yeast two-hybrid assay; settings: read-out: Activity; in short: as §3
[13] = biological target: T5, Nuclear receptor subfamily 1 group I member 3; experiment: Decrease in mouse CAR N175A mutant activation expressed in HEK293 cells at 2 uM by mammalian one-hybrid assay; settings: read-out: Activity; in short: as §4
[14] = biological target: T6, Nuclear receptor subfamily 1 group I member 3; experiment: Decrease in nuclear co-repressor receptor binding to mouse CAR L353A mutant […] at 2 uM by yeast two-hybrid assay; settings: read-out: Activity; in short: as §3
[15] = biological target: T3, Nuclear receptor subfamily 1 group I member 3; experiment: Decrease in nuclear co-repressor receptor binding to mouse CAR S251L mutant […] at 2 uM by yeast two-hybrid assay; design: scale not given: the % may be the effect or the level left; in short: as §3
[16] = biological target: T2, Nuclear receptor subfamily 1 group I member 3; experiment: Decrease in steroid receptor coactivator 1 binding to mouse CAR T350A mutant […] at 2 uM by yeast two-hybrid assay; settings: read-out: Activity; in short: as §3
[17] = biological target: T3, Nuclear receptor subfamily 1 group I member 3; experiment: Effect on steroid receptor co-activator 1 binding to mouse CAR S251L mutant […] at 1 uM by yeast two-hybrid assay; settings: read-out: Activity
In short: (§5)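 Yeast two-hybrid assay. Yeast co-expressing wild-type or mutant mouse CAR LBD and the SRC-1 partner were selected on SD plates lacking leucine and tryptophan. Random colonies were pooled and amplified, then treated with DMSO or test chemical for 3.5 h. β-galactosidase activity was normalized to cell density and set relative to wild-type mCAR + SRC-1 with DMSO (=100). Mean ± standard deviation of two determinations, each in triplicate.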

[18] = biological target: T6, Nuclear receptor subfamily 1 group I member 3; experiment: Decrease in steroid receptor coactivator 1 binding to mouse CAR L353A mutant […] at 1 uM by yeast two-hybrid assay; settings: read-out: Activity
In short: as §1, with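 “SRC-1,” for “NCoR,”, “wild-type CAR + SRC-1 with DMSO” for “10 µM androstenol”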

[19] = biological target: T2, Nuclear receptor subfamily 1 group I member 3; experiment: Effect on nuclear co-repressor receptor binding to mouse CAR T350A mutant […] at 1 uM by yeast two-hybrid assay; settings: read-out: Activity; in short: as §1
[20] = biological target: T7, Nuclear receptor subfamily 1 group I member 3; experiment: Effect on nuclear co-repressor receptor binding to mouse CAR I252L mutant […] at 1 uM by yeast two-hybrid assay; settings: read-out: Activity; in short: as §1
[21] = biological target: T1, Nuclear receptor subfamily 1 group I member 3; experiment: Effect on steroid receptor co-activator 1 binding to mouse CAR F171A mutant […] at 1 uM by yeast two-hybrid assay; settings: read-out: Activity
In short: as §1, with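 “SRC-1,” for “NCoR,”, “wild-type CAR + SRC-1 with DMSO” for “10 µM androstenol”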

[22] = biological target: T4, Nuclear receptor subfamily 1 group I member 3; experiment: Effect on nuclear co-repressor receptor binding to mouse CAR H213A mutant […] at 1 uM by yeast two-hybrid assay; settings: read-out: Activity; in short: as §1
[23] = biological target: T8, Nuclear receptor subfamily 1 group I member 3; experiment: Effect on steroid receptor coactivator 1 binding to mouse CAR L253F mutant […] at 1 uM by yeast two-hybrid assay; settings: read-out: Activity; in short: as §5

T2 sequence (O35627 whole entry T350A, the tested form may be a part): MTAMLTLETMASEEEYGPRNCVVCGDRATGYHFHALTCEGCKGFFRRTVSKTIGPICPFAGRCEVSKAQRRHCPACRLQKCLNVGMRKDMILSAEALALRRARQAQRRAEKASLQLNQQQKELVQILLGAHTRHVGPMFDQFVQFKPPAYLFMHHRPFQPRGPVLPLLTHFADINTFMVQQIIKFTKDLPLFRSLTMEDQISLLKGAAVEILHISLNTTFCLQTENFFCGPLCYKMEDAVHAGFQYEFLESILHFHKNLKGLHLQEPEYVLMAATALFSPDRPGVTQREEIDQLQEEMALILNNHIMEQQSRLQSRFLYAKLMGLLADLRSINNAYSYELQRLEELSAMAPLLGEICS
T6 sequence (O35627 whole entry L353A): as the sequence (O35627 whole entry T350A, the tested form may be a part) above, with A350T, L353A counted along it
T5 sequence (O35627 whole entry N175A): as the sequence (O35627 whole entry T350A, the tested form may be a part) above, with N175A, A350T counted along it
T1 sequence (O35627 whole entry F171A, the tested form may be a part): as the sequence (O35627 whole entry T350A, the tested form may be a part) above, with F171A, A350T counted along it
T3 sequence (O35627 whole entry S251L): as the sequence (O35627 whole entry T350A, the tested form may be a part) above, with S251L, A350T counted along it
T8 sequence (O35627 whole entry L253F): as the sequence (O35627 whole entry T350A, the tested form may be a part) above, with L253F, A350T counted along it
T7 sequence (O35627 whole entry I252L): as the sequence (O35627 whole entry T350A, the tested form may be a part) above, with I252L, A350T counted along it
T4 sequence (O35627 whole entry H213A, the tested form may be a part): as the sequence (O35627 whole entry T350A, the tested form may be a part) above, with H213A, A350T counted along it
Nuclear receptor subfamily 1 group I member 3 (Mus musculus, UniProt O35627, Y336A), sequence (O35627 whole entry Y336A): as the sequence (O35627 whole entry T350A, the tested form may be a part) above, with Y336A, A350T counted along it
Nuclear receptor subfamily 1 group I member 3 (Mus musculus, UniProt O35627, T350M), sequence (O35627 whole entry T350M): as the sequence (O35627 whole entry T350A, the tested form may be a part) above, with A350M counted along it

## C[C@]12CC[C@@H](O)C[C@@H]1CC[C@@H]1[C@@H]2CC[C@]2(C)C=CC[C@@H]12 [ANDROSTENOL]
[1]
  inhibition at 10 µM: ≥ 50%
[2]
  Activity: < 50%
[3]
  Activity: < 50%

## COc1ccccc1CC(CC(=O)Cc1ccccc1)OC (stereo not drawn)
[4]
  activity at 10 µM: < 50%

## COc1ccc(C(c2ccc(OC)cc2)C(Cl)(Cl)Cl)cc1 [METHOXYCHLOR]
[5]
  inhibition at 10 µM: ≥ 50%

## Clc1ccccc1C(c1ccccc1)(c1ccccc1)n1ccnc1 [CLOTRIMAZOLE]
[6]
  activity at 2 µM: < 50%
[7]
  activity at 2 µM: < 50%
[8]
  Activity: > 100%
[9]
  inhibition at 2 µM: < 50%
[10]
  inhibition at 2 µM: 50%
[11]
  activity at 2 µM: < 50%
[12]
  inhibition at 2 µM: ≥ 50%
[13]
  inhibition at 2 µM: 50%
[14]
  inhibition at 2 µM: ≥ 50%
[15]
  Activity: >= 50%
[16]
  inhibition at 2 µM: ≥ 50%

## Clc1cnc(Oc2ccc(Oc3ncc(Cl)cc3Cl)cc2)c(Cl)c1
[17]
  activity at 1 µM: < 50%
[18]
  inhibition at 1 µM: ≥ 50%
[19]
  activity at 1 µM: < 50%
[20]
  activity at 1 µM: < 50%
[21]
  activity at 1 µM: < 50%
[22]
  activity at 1 µM: < 50%
[23]
  activity at 1 µM: < 50%
